Sampled rows, rich in hits. Any-hit rate of the full collection: about 2.3%.
CSN inh = inhibitors of human CSN-mediated cullin deneddylation; Q92905; Purified CSN, SCF-Nedd8-OG deneddylation, fluorescence polarization; inhibition, % at 12.5 µM; actives 0.38% (n = 360,000); AID 651999;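 active means pattern-corrected inhibition above about 35%, with an unprinted fluorescence ratio check between 0.5 and 1.5, limit read from the data, passing the limit was not always enough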
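Material: purified human Csn5 enzyme expressed in HEK293T cells / Medium: Tris buffer pH 7.5, NaCl, DTT, Tween-20, trehalose, ovalbumin / Compound dosing: 12.5 µM single point / Schedule: 90 min incubation of compound, enzyme and substrate at room temperature / Signal: fluorescence polarization of the substrate / Control set: no-enzyme wells high, enzyme-with-substrate wells low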
Myeloid diff MLP = myeloid differentiation induction; ER-HoxA9 myeloid progenitors, lysozyme-GFP differentiation, flow cytometry; calls only at 10 µM; actives 1% (n = 360,000); AID 624256;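 active means normalized GFP-positive differentiation at or above the plate's own cutoff, the solvent-only control mean plus 3 SD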;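 further: cells exposed to compound for four days before flow analysis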
TPT1 inh = C. albicans TPT1 enzyme inhibition; recombinant caTPT1, FP RNA substrate dephosphorylation; inhibition, % at 5 µM; actives 0.81% (n = 300,000); AID 1962;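 active means inhibition above the mean of all tested compounds plus 3 SD, set per screening campaign, cut at about 24% in these data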
Rpn11 inh = blocks the human proteasome subunit Rpn11; human 26S proteasome, Ub4-pepOG fluorescence polarization; 20S core pre-blocked with epoxomicin; inhibition, % at 20 µM; actives 0.59% (n = 360,000); AID 588493;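 active means inhibition at 20 µM, scaled to each plate's controls, above about 33%, limit read from the data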
HNF4A DNA FP = change in binding of human HNF4 alpha to DNA. P41235. HNF4a-FITC DNA binding, fluorescence polarization, 1 h. activity change, % at 10 µM. actives 0.3% (n = 360,000). AID 1224865; in the data active means activity change above about 30%, passing the limit was not always enough
Target sequence (P41235 whole entry, looked up): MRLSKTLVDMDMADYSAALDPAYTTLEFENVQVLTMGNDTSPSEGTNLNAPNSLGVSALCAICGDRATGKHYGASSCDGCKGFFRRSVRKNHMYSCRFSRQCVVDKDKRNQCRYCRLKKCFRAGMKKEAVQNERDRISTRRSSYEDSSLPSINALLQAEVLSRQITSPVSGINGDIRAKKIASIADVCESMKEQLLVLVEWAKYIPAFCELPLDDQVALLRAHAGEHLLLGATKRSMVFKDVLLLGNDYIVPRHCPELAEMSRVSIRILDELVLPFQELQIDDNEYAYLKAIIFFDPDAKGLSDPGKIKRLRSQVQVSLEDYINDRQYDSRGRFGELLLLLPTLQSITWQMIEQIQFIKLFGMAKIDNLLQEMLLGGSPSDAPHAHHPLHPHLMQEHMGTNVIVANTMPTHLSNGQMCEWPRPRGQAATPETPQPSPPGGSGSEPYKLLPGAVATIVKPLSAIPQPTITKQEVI
Hits are given with their value.

Screening CC1OC2CC(=O)OC2C2=C1C(=O)c1c(O)cccc1C2=O (stereo unspecified) returned CSN inh inactive, Myeloid diff MLP inactive, Rpn11 inh inactive and HNF4A DNA FP inactive.
Screening COc1ccc(-c2sc(Nc3ccccc3)n[n+]2-c2ccc(F)cc2)cc1Br returned CSN inh inactive, Myeloid diff MLP inactive, TPT1 inh inactive, Rpn11 inh inactive and HNF4A DNA FP inactive.
Screening CN1C(=O)N(S(=O)(=O)c2ccc(F)c(F)c2F)C(=O)C1(C)C returned CSN inh inactive, Myeloid diff MLP active, TPT1 inh inactive, Rpn11 inh inactive and HNF4A DNA FP inactive.
CN1CCN(c2nc(-c3ccc(Cl)cc3Cl)nc3ccccc23)CC1 was read as CSN inh inactive, Myeloid diff MLP inactive, TPT1 inh inactive, Rpn11 inh inactive and HNF4A DNA FP inactive.
COc1ccc(-c2csc(COC(=O)C(C)(C)C)n2)cc1 was read as CSN inh 105, Myeloid diff MLP inactive, TPT1 inh inactive, Rpn11 inh inactive and HNF4A DNA FP inactive.
Screening Oc1ccccc1-c1cc(-c2ccco2)[nH]n1 returned CSN inh inactive, Myeloid diff MLP inactive, TPT1 inh inactive, Rpn11 inh inactive and HNF4A DNA FP inactive.
COC(=O)C(OC(=O)c1ccccc1)C(C)Br (stereo unspecified) was read as CSN inh inactive, Myeloid diff MLP inactive, Rpn11 inh inactive and HNF4A DNA FP inactive.
O=C(CCCSc1nc2ccccc2[nH]1)Nc1nnc(-c2ccccc2)o1 was read as CSN inh inactive, Myeloid diff MLP active, TPT1 inh inactive, Rpn11 inh inactive and HNF4A DNA FP inactive.
Screening CN1CCN(c2ccc(CNC(=O)c3ccc4c(c3)OCCO4)cc2)CC1 returned CSN inh 35.6, Myeloid diff MLP inactive, TPT1 inh inactive, Rpn11 inh inactive and HNF4A DNA FP inactive.
For COC(C[C@H]1O[C@@H]1[C@H](O)COCc1ccccc1)OC the results were CSN inh inactive, Myeloid diff MLP active, Rpn11 inh inactive and HNF4A DNA FP inactive.
For CC(C)=CCN1CCN(Cc2coc3ccc(C)cc3c2=O)CC1CCO (stereo unspecified) the results were CSN inh inactive, Myeloid diff MLP inactive, TPT1 inh inactive, Rpn11 inh inactive and HNF4A DNA FP 51.
`COc1cccc(C(=O)NNC(=O)Cc2ccc([N+](=O)[O-])cc2)c1` gave CSN inh inactive, Myeloid diff MLP inactive, TPT1 inh inactive, Rpn11 inh inactive and HNF4A DNA FP inactive.
`O=C(Nc1ccncc1)C1(c2ccccc2)CCCC1` gave CSN inh inactive, Myeloid diff MLP inactive, TPT1 inh inactive, Rpn11 inh inactive and HNF4A DNA FP inactive.
COC(=O)c1ccccc1-n1cccc1C(=O)NP(=O)(N1CCOCC1)N1CCOCC1 was read as CSN inh inactive, Myeloid diff MLP inactive, TPT1 inh inactive, Rpn11 inh inactive and HNF4A DNA FP inactive.
`CC1Cc2ccccc2N1C(=O)CN1CCC(n2nnc3cc(C(F)(F)F)ccc32)CC1` (stereo unspecified) gave CSN inh inactive, Myeloid diff MLP inactive, TPT1 inh inactive, Rpn11 inh inactive and HNF4A DNA FP inactive.
CCOC(=O)Nc1cc2c(cc1[N+](=O)[O-])-c1ccccc1C2=O was read as CSN inh inactive, Myeloid diff MLP inactive, Rpn11 inh inactive and HNF4A DNA FP 38.
Screening CCCCCCSc1ccc(-c2nc3cnccn3c2NCCCC)cc1 returned CSN inh inactive, Myeloid diff MLP active, Rpn11 inh inactive and HNF4A DNA FP inactive.
`O=C(CN(C(=O)Cn1nnc(-c2ccccc2F)n1)c1cccc2c1CCCC2)NCc1ccccc1` gave CSN inh inactive, Myeloid diff MLP active, TPT1 inh inactive, Rpn11 inh inactive and HNF4A DNA FP inactive.
For C=CCN1C(=O)/C(=C2/Sc3ccccc3N2CC)SC1=S the results were CSN inh inactive, Myeloid diff MLP inactive, TPT1 inh inactive and HNF4A DNA FP inactive.
S=c1[nH]nc(C2CCCCC2)n1/N=C/c1ccc(Br)s1 was read as CSN inh inactive, Myeloid diff MLP inactive, TPT1 inh inactive, Rpn11 inh inactive and HNF4A DNA FP 34.6.
For C=CCN1C(=O)C2(NC(=O)c3ccccc3N2)c2ccccc21 (stereo unspecified) the results were CSN inh inactive, Myeloid diff MLP inactive, TPT1 inh inactive, Rpn11 inh inactive and HNF4A DNA FP 81.
`c1ccc2c(C[C@@H]3CNCCN3CC3CCCCC3)cccc2c1` gave CSN inh inactive, Myeloid diff MLP active, TPT1 inh inactive, Rpn11 inh inactive and HNF4A DNA FP inactive.
Cc1cccc(NC(=O)CN2CCN(C(=O)c3cc(C4CC4)nn3-c3ccccc3)CC2)c1C was read as CSN inh inactive, Myeloid diff MLP active, Rpn11 inh inactive and HNF4A DNA FP inactive.
Cc1nc(NC(=O)c2ccccc2)sc1-c1csc(NCc2ccco2)n1 was read as CSN inh inactive, Myeloid diff MLP inconclusive, TPT1 inh inactive, Rpn11 inh 45.1 and HNF4A DNA FP inactive.
For CCS(=O)(=O)Nc1ccc(-c2nnc(SCC(=O)c3cccc(OC)c3)o2)cc1 the results were CSN inh inactive, Myeloid diff MLP inactive, TPT1 inh inactive, Rpn11 inh inactive and HNF4A DNA FP inactive.
For COc1ccc(-n2nc(C(=O)c3cccs3)cc(-c3nc4ccccc4[nH]3)c2=N)cc1 the results were CSN inh inactive, Myeloid diff MLP active, TPT1 inh inactive, Rpn11 inh inactive and HNF4A DNA FP inactive.
For CCCNCc1cc(OC)c(OCCC)cc1Cl the results were CSN inh inactive, Myeloid diff MLP active, TPT1 inh inactive, Rpn11 inh inactive and HNF4A DNA FP inactive.
For COc1cccc(CNS(=O)(=O)c2ccc3c(c2)N(C)CCO3)c1 the results were CSN inh inactive, Myeloid diff MLP inactive, TPT1 inh inactive, Rpn11 inh inactive and HNF4A DNA FP inactive.
Screening CCN/C=C(\C#N)S(=O)(=O)c1ccc(Br)cc1 returned CSN inh 99.7, Myeloid diff MLP inactive, TPT1 inh inactive, Rpn11 inh inactive and HNF4A DNA FP inactive.
`COc1cc(C#Cc2c(-c3cncn3C)n(C)c3ccc(-c4ccc(OC)nc4)cc23)cc(OC)c1` gave CSN inh inactive, Myeloid diff MLP inactive, Rpn11 inh inactive and HNF4A DNA FP inactive.
Screening O=C1NC[C@H](CC2CCCCC2)N(CCC23CC4CC(CC(C4)C2)C3)C1=O returned CSN inh 66, Myeloid diff MLP inactive and HNF4A DNA FP inactive.
CC(=O)Nc1ccc(SCC(=O)c2c(N)n(Cc3ccccc3)c(=O)n(C)c2=O)cc1 was read as CSN inh inactive, Myeloid diff MLP inactive, TPT1 inh inactive, Rpn11 inh inactive and HNF4A DNA FP inactive.

Screening results as filed in PubChem.
